Reference: ChEMBL document CHEMBL1795259, “Thymol, benzofuranoid, and phenylpropanoid derivatives: anti-inflammatory constituents from Eupatorium cannabinum” (J Nat Prod, 2011)

Key:
Details in all cases: Neutrophil
[1] = Antiinflammatory activity in human neutrophils assessed as inhibition of fMLP/cytochalasin B-induced superoxide anion production at 10 ug/mL after 5 mins by spectrophotometer analysis; format: functional
Procedure, shortened: (§1)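 Donor neutrophils (6 × 10^5/mL) prepared as for elastase, with 0.5 mg/mL ferricytochrome c and 1 mM Ca2+. Equilibrated 2 min at 37 °C, compound or DMSO 5 min, CB 1 μg/mL 3 min, then fMLP 100 nM 10 min. A550 monitored continuously with stirring. SOD (100 U/mL)-inhibitable reduction, ε = 21.1/mM/10 mm. Mean ± SEM, n = 3-4.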

[2] = Antiinflammatory activity in human neutrophils assessed as inhibition of fMLP/cytochalasin B-induced elastase release using MeO-Suc-Ala-Ala-Pro-Val-p-nitroanilide as elastase substrate at 10 ug/mL after 5 mins; format: functional
Procedure, shortened: (§2)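 Neutrophils isolated from venous blood of healthy adult volunteers (20-28 y) by dextran sedimentation, Ficoll-Hypaque centrifugation and hypotonic erythrocyte lysis, >98% viable, kept in Ca2+-free HBSS pH 7.4 at 4 °C. Cells (6 × 10^5/mL) given 100 μM substrate, equilibrated 2 min at 37 °C, compound 5 min, then fMLP 100 nM/CB 0.5 μg/mL; A405 monitored continuously. Mean ± SEM, n = 3-4.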

[3] = Antiinflammatory activity in human neutrophils assessed as inhibition of fMLP/cytochalasin B-induced elastase release using MeO-Suc-Ala-Ala-Pro-Val-p-nitroanilide as elastase substrate after 5 mins; format: functional, cell-based; procedure, shortened: as §2
[4] = Antiinflammatory activity in human neutrophils assessed as inhibition of fMLP/cytochalasin B-induced superoxide anion production after 5 mins by spectrophotometer analysis; format: functional, cell-based; procedure, shortened: as §1

| Compound | inhibition at 10 µg/mL [1] | inhibition at 10 µg/mL [2] | IC50 [3] | IC50 [4] |
| --- | --- | --- | --- | --- |
| C=C(COC(=O)/C(C)=C\C)c1ccc(C)cc1O | 20.3% | 23% | – | – |
| C=C(COC(=O)CC(C)C)c1ccc(C)cc1O | 39.6% | – | 18.3 µM | – |
| Cc1ccc2c(c1)OC(C)(O)C2=O (stereo not drawn) | 0.02% | 17.3% | – | – |
| CC(=O)C(=O)c1ccc(C)cc1O | 10.1% | 37.3% | – | – |
| C/C=C(\C)C(=O)Oc1cc(C)ccc1C1(COC(C)=O)CO1 (stereo not drawn) | – | – | 25.8 µM | 8.32 µM |
| C=C(COC(C)=O)c1ccc(C)cc1OC(=O)/C(C)=C/C | – | 36.6% | – | 8.5 µM |
| C/C=C(\C)C(=O)Oc1cc(C)ccc1C(C)COC(C)=O (stereo not drawn) | – | 21.6% | – | 18.4 µM |
| C=C(CO)c1ccc(C)cc1O | 2.67% | 1.86% | – | – |
| C=C(COC(=O)C(C)C)c1ccc(C)cc1O | 32.7% | – | 16.1 µM | – |
| COC(C)(COC(=O)C(C)C)c1ccc(C)cc1O (stereo not drawn) | – | 30% | – | 8.19 µM |
| C/C=C(/C)C(=O)OCC(C)(OC)c1ccc(C)cc1O (stereo not drawn) | 14.7% | 13.6% | – | – |
| C/C=C(/C)C(=O)OCC(O)(COC(C)=O)c1ccc(C)cc1O (stereo not drawn) | – | – | 6.27 µM | 13.1 µM |
| Cc1ccc2c(c1)OC1OC3(CCC21O)c1ccc(C)cc1OC3O (stereo not drawn) | 4.37% | 13% | – | – |
| CC(=O)c1ccc(CO)cc1O | – | – | 6.38 µM | 8.13 µM |
| C/C=C(/C)C(=O)O[C@@H]1Oc2cc(C)ccc2[C@@]1(C)O (relative stereo) [EUPATOBENZOFURAN] | 37.1% | – | 11.3 µM | – |
| O=c1ccc2ccccc2o1 [COUMARIN] | 8.5% | 23.8% | – | – |
| C=C(C)c1cc2cc(C(C)=O)c(O)cc2o1 [EUPARIN] | 13.7% | 12.6% | – | – |
| O=c1cc(N2CCOCC2)oc2c(-c3ccccc3)cccc12 [LY-294002] | – | – | 1.98 µM | 1.09 µM |
| C=C1CC[C@]2(C)CC[C@]3(C)[C@H](CC[C@@H]4[C@@]5(C)CC[C@H](OC(C)=O)C(C)(C)[C@@H]5CC[C@]43C)[C@H]2[C@@H]1C [TARAXASTEROL ACETATE] | 0.68% | 4.73% | – | – |
